Experimental data from different studies.
Protocols differ between the studies behind these lines.
Target: Tyrosine-protein kinase Yes (YES1, Homo sapiens, UniProt P07947)

Structure (SMILES)	observed	action	technique	tested at	endpoint	value
C=CC(=O)N1CCC[C@@H](n2nc(-c3ccc(Oc4ccccc4)cc3)c3c(N)ncnc32)C1	enzyme activity	inhibitor		1 µM	inhibition	97%
C1=C/COCc2cc(ccc2OCCN2CCCC2)Nc2nccc(n2)-c2cccc(c2)COC/1	binding			0.1 µM	remaining binding	71%
Cc1ccc(NC(=O)c2ccnc(C(F)(F)F)c2)cc1-c1cc(OCCO)nc(N2CCOCC2)c1	binding		competition with immobilised ligand	1 µM	remaining binding	87%
Cc1cc(O)c(-c2ccc([C@@H](C)CN(C)C)cc2)c2c1[nH]c(=O)c1sccc12	enzyme activity	inhibitor		0.1 µM	inhibition	10.3%
CCCCC(=O)Nc1ccc(-c2ccc3ncn(CCC)c(=O)c3c2)cn1	binding		competition with immobilised ligand	0.5 µM	remaining binding	100%
CO[C@@H]1[C@H](N(C)C(=O)c2ccccc2)C[C@H]2O[C@]1(C)n1c3ccccc3c3c4c(c5c6ccccc6n2c5c31)C(=O)NC4	enzyme activity	inhibitor		1 µM	inhibition	39%
CN1CCN(C(=O)c2ccc(NC(=O)Nc3ccc(N(C)c4ccnc(Nc5ccc(CS(C)(=O)=O)cc5)n4)cc3)cc2)CC1	binding		competition with immobilised ligand	1 µM	remaining binding	96%
COc1ccc2oc(-c3ccc4nc(N)oc4c3)c/c(=N\c3ccccc3NC(=O)CCN)c2c1	binding			1 µM	remaining binding	101%
